This is an account of results in ChEMBL document CHEMBL3826910, “Discovery of 3-(5'-Substituted)-Benzimidazole-5-(1-(3,5-dichloropyridin-4-yl)ethoxy)-1H-indazoles as Potent Fibroblast Growth Factor Receptor Inhibitors: Design, Synthesis, and Biological Evaluation” (J Med Chem, 2016).

The subject of data set [1] is NCI-H1581. Kind of data set: Antitumor activity against human NCI-H1581 cells xenografted in po dosed nude mouse assessed as tumor growth inhibition administered as qd for 21 days measured on day 21 post last dose. It is filed as functional, organism-based. An outline of the steps: (§1)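 Female nude mice (4–6 weeks) housed under SPF conditions. NCI-H1581 tumours were first grown from 5 × 10^6 cells s.c., and 1.5 mm3 fragments were then transplanted s.c. into the right flank. At 115 mm3, mice were randomized and given vehicle or compound orally once daily for 21 days (2 or 10 mg/kg). Tumours were measured by caliper twice weekly, with TV = length × width²/2.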
Background: A xenograft is tissue or cells of one species grown in another, often human tumour cells in immunodeficient mice.

In data set [2] the target is T1, Receptor-type tyrosine-protein kinase FLT3 (Homo sapiens, UniProt P36888).
T1 sequence (P36888 whole entry): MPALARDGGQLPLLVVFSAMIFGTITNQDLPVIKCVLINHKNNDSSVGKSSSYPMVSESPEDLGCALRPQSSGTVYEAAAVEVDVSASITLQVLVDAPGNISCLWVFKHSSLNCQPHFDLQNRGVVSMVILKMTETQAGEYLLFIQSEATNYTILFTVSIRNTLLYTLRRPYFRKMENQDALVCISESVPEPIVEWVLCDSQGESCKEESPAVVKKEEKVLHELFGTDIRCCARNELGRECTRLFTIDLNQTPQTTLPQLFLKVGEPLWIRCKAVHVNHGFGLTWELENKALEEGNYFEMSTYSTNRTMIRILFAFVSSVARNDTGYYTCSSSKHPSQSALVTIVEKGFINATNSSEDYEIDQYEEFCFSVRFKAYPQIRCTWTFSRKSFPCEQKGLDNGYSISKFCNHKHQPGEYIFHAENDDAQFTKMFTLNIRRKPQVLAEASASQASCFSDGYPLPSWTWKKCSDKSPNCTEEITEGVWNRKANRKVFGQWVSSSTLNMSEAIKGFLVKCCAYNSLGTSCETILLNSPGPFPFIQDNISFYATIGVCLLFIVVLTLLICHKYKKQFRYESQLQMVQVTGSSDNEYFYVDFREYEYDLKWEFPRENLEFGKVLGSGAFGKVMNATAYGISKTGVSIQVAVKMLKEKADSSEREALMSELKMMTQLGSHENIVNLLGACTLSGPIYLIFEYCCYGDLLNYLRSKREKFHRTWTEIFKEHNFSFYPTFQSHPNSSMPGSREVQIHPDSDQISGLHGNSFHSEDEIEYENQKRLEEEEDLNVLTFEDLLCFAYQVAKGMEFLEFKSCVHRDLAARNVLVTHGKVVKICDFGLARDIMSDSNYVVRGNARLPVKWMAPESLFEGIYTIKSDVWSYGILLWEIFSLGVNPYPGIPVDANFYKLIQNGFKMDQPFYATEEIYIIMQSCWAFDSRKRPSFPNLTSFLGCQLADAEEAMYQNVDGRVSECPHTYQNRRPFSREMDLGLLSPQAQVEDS
Kind of data set: Inhibition of recombinant human Flt3 using poly (Glu, Tyr) 4:1 as substrate after 60 mins by ELISA. Put shortly: (§2)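 Purified recombinant kinases tested by ELISA on plates pre-coated with 20 µg/mL poly(Glu,Tyr) 4:1. Reaction run 60 min at 37 °C. Read-out: PY99 anti-phosphotyrosine antibody, HRP anti-mouse IgG and o-phenylenediamine/H2O2, with A490 measured. IC50 from inhibition curves, two independent experiments.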
On the technique in general: In an ELISA, binding on a coated surface is turned into a signal by an enzyme label.

The target of data set [3] is Fibroblast growth factor receptor 2 (Homo sapiens, UniProt P21802). Briefly: Inhibition of FGFR2 in human SNU15 cells assessed as reduction of ERK phosphorylation at 0.1 to 10 nM after 2 hrs by Western blot method. It is filed as cell-based. For orientation: A western blot detects proteins with antibodies after separation by electrophoresis.
Data set [4] has as its system NCI-H1581. Briefly: Antitumor activity against FGFR1-amplified human NCI-H1581 cells xenografted in nude mouse assessed as tumor growth inhibition at 2 mg/kg, po qd administered for 21 days measured on day 21 post last dose relative to vehicle-treated control. It is filed as functional. As to conditions: 504 h, read-out: TGI. Put shortly: as §1
In data set [5] the target is Fibroblast growth factor receptor 1 (Homo sapiens, UniProt P11362). Kind of data set: Inhibition of FGFR1 phosphorylation in human KG1 cells after 2 hrs by Western blot method. It is filed as cell-based. As to conditions: KG-1. An outline of the steps: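 KG-1 cells treated at indicated concentrations for 2 h, then lysed in 1× SDS sample buffer. Lysates run on 10% SDS-PAGE, transferred to nitrocellulose, and probed for phospho-FGFR, PLCγ and Erk. Detection by enhanced chemiluminescence.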

In data set [6] the target is Proto-oncogene tyrosine-protein kinase Src (Homo sapiens, UniProt P12931). Briefly: Inhibition of recombinant human c-Src using poly (Glu, Tyr) 4:1 as substrate after 60 mins by ELISA. An outline of the steps:
as §2

Data set [7] can be described thus: Volume of distribution at steady state in Sprague-Dawley rat at 1 mg/kg, iv. It is filed as ADME, organism-based. As to conditions: in vivo, read-out: Vdss.

Activity calls are given as the source filed them. The calls are words filed in the database; no cut-off is given here.

Proto-oncogene tyrosine-protein kinase Src, sequence (P12931 2-536 limits assumed): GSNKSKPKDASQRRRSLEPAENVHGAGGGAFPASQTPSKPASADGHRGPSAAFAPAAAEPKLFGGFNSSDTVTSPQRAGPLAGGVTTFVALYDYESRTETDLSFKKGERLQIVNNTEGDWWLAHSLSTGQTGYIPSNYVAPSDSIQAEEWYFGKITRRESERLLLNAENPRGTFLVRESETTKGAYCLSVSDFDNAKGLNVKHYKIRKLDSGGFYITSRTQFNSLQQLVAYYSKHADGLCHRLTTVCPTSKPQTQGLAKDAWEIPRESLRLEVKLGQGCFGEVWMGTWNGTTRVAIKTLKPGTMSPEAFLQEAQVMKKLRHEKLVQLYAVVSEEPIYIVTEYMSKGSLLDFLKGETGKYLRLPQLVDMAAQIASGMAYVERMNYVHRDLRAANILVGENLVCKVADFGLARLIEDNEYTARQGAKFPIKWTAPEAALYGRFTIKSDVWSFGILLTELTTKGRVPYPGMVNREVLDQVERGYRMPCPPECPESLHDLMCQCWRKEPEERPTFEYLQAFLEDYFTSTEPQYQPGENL
Fibroblast growth factor receptor 2, sequence (P21802 22-821 limits assumed): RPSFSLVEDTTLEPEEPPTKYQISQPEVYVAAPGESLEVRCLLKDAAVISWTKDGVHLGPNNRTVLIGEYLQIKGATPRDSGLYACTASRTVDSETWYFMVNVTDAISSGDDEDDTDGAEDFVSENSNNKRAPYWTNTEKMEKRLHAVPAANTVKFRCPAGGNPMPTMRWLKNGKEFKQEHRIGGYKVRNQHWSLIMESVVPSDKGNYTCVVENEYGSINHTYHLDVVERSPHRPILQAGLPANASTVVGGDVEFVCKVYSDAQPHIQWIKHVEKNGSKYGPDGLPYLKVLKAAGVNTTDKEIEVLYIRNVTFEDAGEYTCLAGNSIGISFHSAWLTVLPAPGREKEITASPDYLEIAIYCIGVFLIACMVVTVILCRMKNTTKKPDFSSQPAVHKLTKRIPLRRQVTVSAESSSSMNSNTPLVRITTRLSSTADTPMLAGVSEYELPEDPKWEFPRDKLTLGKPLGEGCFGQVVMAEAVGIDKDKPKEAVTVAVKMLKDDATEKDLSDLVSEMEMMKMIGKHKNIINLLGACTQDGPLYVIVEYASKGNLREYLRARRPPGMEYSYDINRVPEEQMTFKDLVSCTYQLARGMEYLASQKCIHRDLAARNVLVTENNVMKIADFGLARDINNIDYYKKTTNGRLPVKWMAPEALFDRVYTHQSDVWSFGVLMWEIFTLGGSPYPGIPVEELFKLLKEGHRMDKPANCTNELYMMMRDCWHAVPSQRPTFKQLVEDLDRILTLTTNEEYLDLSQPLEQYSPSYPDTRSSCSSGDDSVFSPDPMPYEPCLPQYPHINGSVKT
Fibroblast growth factor receptor 1, sequence (P11362 22-822 limits assumed): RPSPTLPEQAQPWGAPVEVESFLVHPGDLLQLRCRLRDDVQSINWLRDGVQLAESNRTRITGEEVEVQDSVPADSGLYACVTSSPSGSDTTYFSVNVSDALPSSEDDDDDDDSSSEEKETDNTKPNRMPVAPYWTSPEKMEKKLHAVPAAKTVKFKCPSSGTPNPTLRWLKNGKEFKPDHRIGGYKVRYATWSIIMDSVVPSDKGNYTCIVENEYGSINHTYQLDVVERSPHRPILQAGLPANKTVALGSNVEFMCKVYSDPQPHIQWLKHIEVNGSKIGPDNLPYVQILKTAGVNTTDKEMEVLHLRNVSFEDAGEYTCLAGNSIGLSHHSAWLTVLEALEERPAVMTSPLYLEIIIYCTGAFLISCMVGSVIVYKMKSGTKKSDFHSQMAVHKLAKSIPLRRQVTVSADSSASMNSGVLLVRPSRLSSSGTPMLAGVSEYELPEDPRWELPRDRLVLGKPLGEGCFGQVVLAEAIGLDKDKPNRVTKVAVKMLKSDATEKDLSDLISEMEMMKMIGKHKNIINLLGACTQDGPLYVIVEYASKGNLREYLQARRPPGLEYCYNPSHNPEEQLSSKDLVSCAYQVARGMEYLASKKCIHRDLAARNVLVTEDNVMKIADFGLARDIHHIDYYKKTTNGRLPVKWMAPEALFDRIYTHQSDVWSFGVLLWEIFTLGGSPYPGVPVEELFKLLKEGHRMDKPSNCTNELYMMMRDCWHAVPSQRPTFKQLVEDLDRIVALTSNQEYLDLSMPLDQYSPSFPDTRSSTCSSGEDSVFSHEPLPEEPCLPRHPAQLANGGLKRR

As to `C[C@@H](Oc1ccc2[nH]nc(-c3nc4cc(N5CCN(C)CC5)ccc4[nH]3)c2c1)c1c(Cl)cncc1Cl`, the TGI entry in data set [1] was “Dose-dependent effect”. In addition, the IC50 in data set [2] and in data set [6] was over 100 nM in each case. The inhibition entry in data set [3] is “Active”. Moreover, in data set [4], the inhibition in vivo at 2 mg/kg came to 44.5%. In data set [5], the inhibition entry was “Dose-dependent effect”. The Vd in data set [7] is 5.8 L/kg.
